Measured values published in article PMC3220788 (The Journal of steroid biochemistry and molecular biology, 2011).
Where two headings read alike, the source gives them in different places. One block for each compound: values may come before it.

How the values were obtained:
ERα/β = ERα/β (Homo sapiens, UniProt P03372); assay: ERE-GFP reporter activation/inhibition assay in MCF-7 cells; format: cell-based; details: for inhibition of E2-induced ERE response: 1 nM E2
ERα [1] = format: binding
Method in brief: (§1)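 COS7 cells are transiently transfected (Lipofectamine2000) with ERα-GFP or ERβ-GFP and serum-starved 24 h. About 5×10⁴ cells are incubated 20 min with test compound, then an equal volume of 20 nM E2-Alexa633 in saponin permeabilization buffer is added. After 10 min at RT, cells are washed in PBS/2% BSA and read by high-throughput flow cytometry.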

ERβ [2] = format: binding
Method in brief: as §1

ERα [3] = details: cited from earlier work
ERβ [4] = details: high concentrations (≥10 µM); cited from earlier work
ERα or ERβ = details: ERα- or ERβ-expressing cells; cited from earlier work
COS7 cells = assay: PI3K activation; format: cell-based; details: 10 µM, COS7 lacking ERα, ERβ and GPER
Method in brief: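 COS7 cells carry no endogenous ERα, ERβ or GPER. They are transfected with PH-mRFP1 alone (¼ the recommended amount, Lipofectamine2000), grown on coverslips and serum-starved 24 h in phenol red-free RPMI. Cells are stimulated with compounds at 10 µM, fixed in 2% PFA, and scored by confocal microscopy for nuclear translocation of the PIP3 reporter.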

ERα [5] = assay: PI3K activation; format: cell-based; details: COS7 ERα-GFP
GPER [6] = target: T1, GPER (Homo sapiens, UniProt Q99527); assay: Intracellular calcium mobilization in SKBr3 cells; format: cell-based
Method in brief: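 SKBr3 cells are loaded with 3 µM indo1-AM and 0.05% pluronic acid in HBSS for 1 h at RT, washed, and assayed at 2×10⁶ cells/mL. Calcium is read ratiometrically (ex 340 nm, em 400/490 nm) at 37°C with stirring. […] Responses are normalized to agonist plus DMSO vehicle, and IC50 is taken from the dose-response curve.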

[7] = tested on: endogenous purinergic receptors; assay: Calcium mobilization by ATP in SKBr3 cells; format: cell-based; details: 10 µM G36, SKBr3
Method in brief: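 SKBr3 cells are loaded with 3 µM indo1-AM and 0.05% pluronic acid in HBSS for 1 h at RT, washed, and assayed at 2×10⁶ cells/mL. Calcium is read ratiometrically (ex 340/em 400/490 nm) at 37°C in a stirred spectrofluorometer. Cells are pretreated with 10 µM test compound, then given 1 µM ATP to engage endogenous purinergic receptors.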

GPER [8] = target: T1, GPER; assay: PI3K activation; format: cell-based; details: COS7 GPER-GFP, 1 µM G36 preincubated 20 min
Method in brief: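 COS7 cells are cotransfected (Lipofectamine2000) with GPER-GFP and PH-mRFP1, the latter at ¼ the recommended amount. […] Cells are fixed in 2% PFA and imaged by confocal microscopy for PH-mRFP1 nuclear translocation as the PI3K read-out.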

GPER [9] = target: T1, GPER; assay: ERK activation; format: cell-based
uterine epithelia = assay: Mouse uterine estrogenicity assay; format: in vivo; details: s.c., 18 hr
[10] = entire range of concentrations tested

Sequence of ERα/β (P03372 whole entry): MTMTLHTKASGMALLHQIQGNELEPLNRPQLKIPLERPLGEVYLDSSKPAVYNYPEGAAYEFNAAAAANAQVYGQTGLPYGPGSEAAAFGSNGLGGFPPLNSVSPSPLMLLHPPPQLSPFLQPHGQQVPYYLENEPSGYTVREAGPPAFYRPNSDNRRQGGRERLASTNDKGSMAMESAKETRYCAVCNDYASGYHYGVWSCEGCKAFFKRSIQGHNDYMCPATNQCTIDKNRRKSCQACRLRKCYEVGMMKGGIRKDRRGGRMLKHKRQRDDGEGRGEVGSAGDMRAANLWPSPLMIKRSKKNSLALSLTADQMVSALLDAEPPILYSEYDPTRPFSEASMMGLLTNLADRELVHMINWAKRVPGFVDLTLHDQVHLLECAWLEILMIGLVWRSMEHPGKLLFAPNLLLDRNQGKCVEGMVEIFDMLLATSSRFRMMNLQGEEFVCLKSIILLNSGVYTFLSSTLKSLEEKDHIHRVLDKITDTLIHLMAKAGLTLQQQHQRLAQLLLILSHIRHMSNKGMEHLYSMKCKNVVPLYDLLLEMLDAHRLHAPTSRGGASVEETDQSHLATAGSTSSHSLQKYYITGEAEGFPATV
T1 sequence (Q99527 whole entry, species assumed): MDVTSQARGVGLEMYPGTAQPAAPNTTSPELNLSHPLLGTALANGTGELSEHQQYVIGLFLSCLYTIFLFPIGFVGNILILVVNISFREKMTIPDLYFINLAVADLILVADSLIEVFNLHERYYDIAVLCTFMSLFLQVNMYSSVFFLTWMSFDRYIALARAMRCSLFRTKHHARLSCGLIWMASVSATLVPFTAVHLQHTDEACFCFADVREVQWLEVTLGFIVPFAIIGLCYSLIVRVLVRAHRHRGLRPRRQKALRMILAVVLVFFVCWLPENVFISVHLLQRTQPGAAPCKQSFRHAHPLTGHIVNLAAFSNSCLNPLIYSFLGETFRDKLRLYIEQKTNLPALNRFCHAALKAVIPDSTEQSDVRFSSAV

SMILES: Brc1cc2c(cc1[C@@H]1Nc3ccccc3[C@@H]3C=CC[C@@H]31)OCO2 [G15]
inhibition of E2-induced ERE response (ERα/β; 1 µM compound): no significant effect
ERE reporter activity compared to maximal E2 response (ERα/β; 1 µM, Fig. 5): ~ 15%
inhibition of E2-induced ERE response (ERα/β; 10 µM compound): ~ 30%
inhibitory effects on estrogen-induced transcription (ERα/β; E2 at 10 nM (data not shown)): absent
ERE activation (ERα/β; concentrations 1–10 µM, Fig. 2): 15–20%
activation of the ERE reporter (of E2 response) (ERα/β; high doses (≥1 µM), 24 h, MCF-7 ERE-GFP): ≤ 20%
binding to ERα (competition of E2-Alexa633) (ERα [1]; highest concentration, 10 µM): weak but significant binding
binding to ERβ (competition of E2-Alexa633) (ERβ [2]; highest concentration, 10 µM): weak but significant binding
binding to ERα (ERα [3]; high concentrations (≥10 µM)): weak binding
binding to ERβ (ERβ [4]): weak binding
rapid signaling events via MAPK or PI3K pathways (ERα or ERβ): does not mediate rapid signaling events

SMILES: C[C@]12CC[C@@H]3c4ccc(O)cc4CC[C@H]3[C@@H]1CC[C@@H]2O [E2, 17β-estradiol, reference compound]
activation of PI3K (nuclear translocation of PH-RFP) (COS7 cells): no activation of PI3K
activation of PI3K (nuclear translocation of PH-RFP) (ERα [5]): activate PI3K

SMILES: CC(=O)c1ccc2c(c1)C1C=CCC1C(c1cc3c(cc1Br)OCO3)N2 (stereo not drawn) [G-1]
activation of PI3K (nuclear translocation of PH-RFP) (COS7 cells): no activation of PI3K
ER binding competition (ERα [3]; 10 µM): unable to detect significant competition

inhibition at 10 µM (ERα/β; MCF7, read-out: inhibition of E2-induced ERE response): < 5%
ERE response elicited (ERα/β; concentrations up to 1 µM): no significant ERE response
antagonism of E2-mediated ERE response (ERα/β; concentrations up to 10 µM): no ability to antagonize
effect on basal calcium level in cells (GPER [6]; 10 µM G36 alone, SKBr3): did not alter
IC50 (GPER [6]; IC50, inhibition of E2-mediated calcium mobilization, SKBr3, E2 200 nM): 112 nM
IC50 (GPER [6]; IC50, inhibition of G-1-mediated calcium mobilization, SKBr3, G-1 200 nM): 165 nM
inhibition of E2-induced PI3K activation (GPER [8]): effectively inhibited
effect on E2-induced ERK activation (GPER [9]; SKBr3, E2 10 nM, 1 µM antagonist pre-incubated 15 min): significant decrease
effect on EGF-induced ERK activation (GPER [9]; SKBr3, EGF 10 ng/mL, 1 µM antagonist): unchanged
effect on G-1-induced ERK activation (GPER [9]; SKBr3, G-1 10 nM, 1 µM antagonist pre-incubated 15 min): significant decrease
SMILES: CC(C)c1ccc2c(c1)C1C=CCC1C(c1cc3c(cc1Br)OCO3)N2 (stereo not drawn) [G36, 4-(6-Bromo-benzo[1,3]dioxol-5-yl)-8-isopropyl-3a,4,5,9b-tetrahydro-3H-cyclopenta[c]quinoline]
binding to ERα (competition of E2-Alexa633) (ERα [1]; [10]): lacking detectable binding activity
binding to ERβ (competition of E2-Alexa633) (ERβ [2]; [10]): lacking detectable binding activity
inhibition of calcium mobilization by 1 µM ATP [7]: no inhibition
activation of PI3K (nuclear translocation of PH-RFP) (COS7 cells): no activation of PI3K
inhibition of E2-mediated PI3K activation (ERα [5]; 1 µM G36 preincubated 20 min): did not inhibit
effect on proliferation compared to E2 treatment (uterine epithelia; G36 50 ug/kg with E2 10 ug/kg): significant decrease in proliferation
effect on proliferative response to G-1 (uterine epithelia; G36 50 ug/kg with G-1 10 ug/kg): completely abrogated
uterine epithelial proliferation (Ki-67 positivity), compound alone (uterine epithelia; ovariectomized C57Bl6 mice, E2 10 ug/kg, G-1 10 ug/kg, G36 50 ug/kg): no effect
